Activity calls are given as the source filed them. The calls are words filed in the database; no cut-off is given here.
Assays:
[1] = system: HCT-116; assay: Induction of apoptosis in human HCT-116 cells assessed as viable cells at 5 uM incubated for > 6 hrs by annexin V/PI staining based analysis (Rvb=90.04%); type: functional; conditions: read-out: Activity
[2] = molecular target: Dual specificity protein kinase CLK3 (Homo sapiens) (UniProt P49761); assay: Inhibition of CLK3 (unknown origin) at 123 nM in the presence of ATP by Kinome scan method relative to control; conditions: time > 6.0 hrs
Chain of Dual specificity protein kinase CLK3 (Homo sapiens) (P49761 whole entry, looked up): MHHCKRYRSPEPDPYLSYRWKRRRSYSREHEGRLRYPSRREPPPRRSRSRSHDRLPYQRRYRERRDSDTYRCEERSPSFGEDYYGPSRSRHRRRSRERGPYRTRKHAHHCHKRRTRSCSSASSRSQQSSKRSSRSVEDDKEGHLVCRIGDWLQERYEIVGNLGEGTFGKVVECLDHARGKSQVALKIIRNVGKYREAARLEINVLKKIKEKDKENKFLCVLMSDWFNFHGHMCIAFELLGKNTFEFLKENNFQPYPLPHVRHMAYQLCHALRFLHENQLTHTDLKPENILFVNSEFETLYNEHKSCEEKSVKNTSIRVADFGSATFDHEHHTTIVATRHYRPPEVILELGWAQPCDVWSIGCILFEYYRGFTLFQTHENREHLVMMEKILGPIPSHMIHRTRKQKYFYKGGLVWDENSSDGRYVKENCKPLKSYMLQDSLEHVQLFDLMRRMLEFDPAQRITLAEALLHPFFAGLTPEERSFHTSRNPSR

[3] = molecular target: Dual specificity tyrosine-phosphorylation-regulated kinase 4 (Homo sapiens) (UniProt Q9NR20); assay: Inhibition of DYRK4 (unknown origin) at 1110 nM in the presence of ATP by Kinome scan method relative to control; conditions: time > 6.0 hrs
Chain of Dual specificity tyrosine-phosphorylation-regulated kinase 4 (Homo sapiens) (Q9NR20 whole entry): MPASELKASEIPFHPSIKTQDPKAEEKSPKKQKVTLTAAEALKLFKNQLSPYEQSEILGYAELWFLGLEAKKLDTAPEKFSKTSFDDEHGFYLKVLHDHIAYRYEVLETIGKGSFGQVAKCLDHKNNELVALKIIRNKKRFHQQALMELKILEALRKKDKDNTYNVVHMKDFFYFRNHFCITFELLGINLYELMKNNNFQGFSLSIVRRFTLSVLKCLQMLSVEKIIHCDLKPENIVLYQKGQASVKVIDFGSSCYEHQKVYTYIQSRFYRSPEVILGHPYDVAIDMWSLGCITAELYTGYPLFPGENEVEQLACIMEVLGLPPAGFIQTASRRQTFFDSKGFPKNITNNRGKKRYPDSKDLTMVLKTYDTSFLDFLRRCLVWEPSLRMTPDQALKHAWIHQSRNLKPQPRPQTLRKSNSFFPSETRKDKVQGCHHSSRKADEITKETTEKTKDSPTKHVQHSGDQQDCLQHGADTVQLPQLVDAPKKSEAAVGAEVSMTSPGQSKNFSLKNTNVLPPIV

[4] = molecular target: Dual specificity tyrosine-phosphorylation-regulated kinase 4 (Homo sapiens) (UniProt Q9NR20); assay: Inhibition of DYRK4 (unknown origin) at 123 nM in the presence of ATP by Kinome scan method relative to control; conditions: time > 6.0 hrs
[5] = molecular target: SRSF protein kinase 2 (Homo sapiens) (UniProt P78362); assay: Inhibition of SRPK2 (unknown origin) at 1110 nM in the presence of ATP by Kinome scan method relative to control; conditions: time > 6.0 hrs
Chain of SRSF protein kinase 2 (Homo sapiens) (P78362 whole entry, looked up): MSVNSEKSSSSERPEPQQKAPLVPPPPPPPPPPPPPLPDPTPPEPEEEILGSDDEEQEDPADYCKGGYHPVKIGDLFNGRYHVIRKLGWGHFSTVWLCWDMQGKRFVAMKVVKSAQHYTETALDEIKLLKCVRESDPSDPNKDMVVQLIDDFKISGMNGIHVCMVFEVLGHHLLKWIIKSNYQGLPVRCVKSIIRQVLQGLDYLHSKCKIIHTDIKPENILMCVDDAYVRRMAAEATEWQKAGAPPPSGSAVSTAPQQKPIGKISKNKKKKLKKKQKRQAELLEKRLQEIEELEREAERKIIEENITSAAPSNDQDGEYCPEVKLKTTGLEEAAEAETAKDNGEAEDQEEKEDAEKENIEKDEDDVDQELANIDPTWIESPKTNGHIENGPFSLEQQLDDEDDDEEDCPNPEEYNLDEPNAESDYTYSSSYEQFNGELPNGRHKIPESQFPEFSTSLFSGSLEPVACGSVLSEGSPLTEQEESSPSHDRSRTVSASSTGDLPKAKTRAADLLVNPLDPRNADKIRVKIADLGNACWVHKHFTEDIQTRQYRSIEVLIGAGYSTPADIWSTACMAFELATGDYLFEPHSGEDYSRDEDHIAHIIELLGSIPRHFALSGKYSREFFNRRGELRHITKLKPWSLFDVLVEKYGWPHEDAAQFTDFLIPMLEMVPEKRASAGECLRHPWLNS

[6] = molecular target: AMP-activated protein kinase (AMPK) alpha-1/beta-1/gamma-1 (Homo sapiens) (UniProt P54619+Q9Y478+Q13131); assay: Inhibition of AMPK A1/B1/G1 (unknown origin) at 1000 nM in the presence of ATP by Kinome scan method relative to control; type: protein-complex assay
[7] = molecular target: Aurora kinase B (Homo sapiens) (UniProt Q96GD4); assay: Inhibition of AURKB (unknown origin) at 1000 nM in the presence of ATP by Kinome scan method relative to control
Chain of Aurora kinase B (Homo sapiens) (Q96GD4 whole entry): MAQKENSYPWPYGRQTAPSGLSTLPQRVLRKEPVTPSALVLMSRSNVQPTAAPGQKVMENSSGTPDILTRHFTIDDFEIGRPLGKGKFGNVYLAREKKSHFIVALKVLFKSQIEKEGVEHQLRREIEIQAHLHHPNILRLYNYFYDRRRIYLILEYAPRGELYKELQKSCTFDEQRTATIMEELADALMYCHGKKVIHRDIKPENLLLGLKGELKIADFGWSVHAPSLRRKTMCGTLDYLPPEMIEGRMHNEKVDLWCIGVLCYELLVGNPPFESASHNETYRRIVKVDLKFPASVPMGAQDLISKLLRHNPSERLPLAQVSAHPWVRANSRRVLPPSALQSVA

[8] = molecular target: Serine/threonine-protein kinase B-raf (Homo sapiens) (UniProt P15056); assay: Inhibition of BRAF (unknown origin) at 1000 nM in the presence of ATP by Kinome scan method relative to control
[9] = molecular target: Ephrin type-A receptor 1 (Homo sapiens) (UniProt P21709); assay: Inhibition of EPHA1 (unknown origin) at 100 nM in the presence of ATP by Kinome scan method relative to control
[10] = molecular target: Glycogen synthase kinase-3 beta (Homo sapiens) (UniProt P49841); assay: Inhibition of GSK3B (unknown origin) at 1000 nM in the presence of ATP by Kinome scan method relative to control
[11] = molecular target: Homeodomain-interacting protein kinase 2 (Homo sapiens) (UniProt Q9H2X6); assay: Inhibition of HIPK2 (unknown origin) at 100 nM in the presence of ATP by Kinome scan method relative to control
[12] = molecular target: Mitogen-activated protein kinase 1 (Homo sapiens) (UniProt P28482); assay: Inhibition of MAPK1 (unknown origin) at 1000 nM in the presence of ATP by Kinome scan method relative to control
Chain of Mitogen-activated protein kinase 1 (Homo sapiens) (P28482 whole entry): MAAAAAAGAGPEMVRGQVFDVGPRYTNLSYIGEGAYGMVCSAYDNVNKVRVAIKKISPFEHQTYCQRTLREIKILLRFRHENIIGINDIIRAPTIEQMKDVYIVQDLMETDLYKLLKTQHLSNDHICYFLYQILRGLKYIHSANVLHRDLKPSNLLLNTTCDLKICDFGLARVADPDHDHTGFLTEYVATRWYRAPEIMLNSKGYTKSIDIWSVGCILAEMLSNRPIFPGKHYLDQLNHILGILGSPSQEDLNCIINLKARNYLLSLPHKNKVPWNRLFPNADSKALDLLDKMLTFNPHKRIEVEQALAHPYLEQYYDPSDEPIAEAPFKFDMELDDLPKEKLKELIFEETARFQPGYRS

[13] = molecular target: Mitogen-activated protein kinase 11 (Homo sapiens) (UniProt Q15759); assay: Inhibition of MAPK11 (unknown origin) at 1000 nM in the presence of ATP by Kinome scan method relative to control
[14] = molecular target: Mitogen-activated protein kinase 9 (Homo sapiens) (UniProt P45984); assay: Inhibition of MAPK9 (unknown origin) at 100 nM in the presence of ATP by Kinome scan method relative to control
Chain of Mitogen-activated protein kinase 9 (Homo sapiens) (P45984 whole entry, looked up): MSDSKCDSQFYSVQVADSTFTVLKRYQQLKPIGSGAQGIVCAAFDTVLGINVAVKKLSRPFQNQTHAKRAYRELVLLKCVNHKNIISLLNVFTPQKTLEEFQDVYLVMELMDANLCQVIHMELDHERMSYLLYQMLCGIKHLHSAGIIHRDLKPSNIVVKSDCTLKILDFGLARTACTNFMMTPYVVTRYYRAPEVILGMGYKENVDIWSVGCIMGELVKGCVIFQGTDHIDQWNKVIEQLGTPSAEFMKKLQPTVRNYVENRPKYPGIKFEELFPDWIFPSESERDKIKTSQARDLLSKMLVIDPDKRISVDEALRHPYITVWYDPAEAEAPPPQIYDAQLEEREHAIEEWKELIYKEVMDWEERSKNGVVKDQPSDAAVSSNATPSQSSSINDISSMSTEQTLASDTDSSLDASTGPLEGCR

[15] = molecular target: MAP kinase-activated protein kinase 2 (Homo sapiens) (UniProt P49137); assay: Inhibition of MAPKAPK2 (unknown origin) at 100 nM in the presence of ATP by Kinome scan method relative to control
Chain of MAP kinase-activated protein kinase 2 (Homo sapiens) (P49137 whole entry, looked up): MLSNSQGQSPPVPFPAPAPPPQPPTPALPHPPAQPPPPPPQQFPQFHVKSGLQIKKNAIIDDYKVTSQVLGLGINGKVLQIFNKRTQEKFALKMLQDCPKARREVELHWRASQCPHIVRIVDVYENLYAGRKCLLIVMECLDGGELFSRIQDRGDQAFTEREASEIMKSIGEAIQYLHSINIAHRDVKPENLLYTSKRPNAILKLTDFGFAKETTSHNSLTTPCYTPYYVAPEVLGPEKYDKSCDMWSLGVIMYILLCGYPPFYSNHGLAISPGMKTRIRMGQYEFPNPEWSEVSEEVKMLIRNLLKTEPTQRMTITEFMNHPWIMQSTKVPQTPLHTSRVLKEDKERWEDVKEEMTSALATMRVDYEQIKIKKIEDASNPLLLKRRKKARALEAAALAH

[16] = molecular target: Hepatocyte growth factor receptor (Homo sapiens) (UniProt P08581); assay: Inhibition of MET (unknown origin) at 1000 nM in the presence of ATP by Kinome scan method relative to control
[17] = molecular target: Protein kinase C alpha type (Homo sapiens) (UniProt P17252); assay: Inhibition of PRKCA (unknown origin) at 1000 nM in the presence of ATP by Kinome scan method relative to control
[18] = molecular target: Protein kinase C theta type (Homo sapiens) (UniProt Q04759); assay: Inhibition of PRKCQ (unknown origin) at 1000 nM in the presence of ATP by Kinome scan method relative to control
[19] = molecular target: Proto-oncogene tyrosine-protein kinase receptor Ret (Homo sapiens) (UniProt P07949); assay: Inhibition of RET (unknown origin) at 1000 nM in the presence of ATP by Kinome scan method relative to control
[20] = molecular target: Angiopoietin-1 receptor (Homo sapiens) (UniProt Q02763); assay: Inhibition of TEK (unknown origin) at 1000 nM in the presence of ATP by Kinome scan method relative to control
Chain of Angiopoietin-1 receptor (Homo sapiens) (Q02763 whole entry): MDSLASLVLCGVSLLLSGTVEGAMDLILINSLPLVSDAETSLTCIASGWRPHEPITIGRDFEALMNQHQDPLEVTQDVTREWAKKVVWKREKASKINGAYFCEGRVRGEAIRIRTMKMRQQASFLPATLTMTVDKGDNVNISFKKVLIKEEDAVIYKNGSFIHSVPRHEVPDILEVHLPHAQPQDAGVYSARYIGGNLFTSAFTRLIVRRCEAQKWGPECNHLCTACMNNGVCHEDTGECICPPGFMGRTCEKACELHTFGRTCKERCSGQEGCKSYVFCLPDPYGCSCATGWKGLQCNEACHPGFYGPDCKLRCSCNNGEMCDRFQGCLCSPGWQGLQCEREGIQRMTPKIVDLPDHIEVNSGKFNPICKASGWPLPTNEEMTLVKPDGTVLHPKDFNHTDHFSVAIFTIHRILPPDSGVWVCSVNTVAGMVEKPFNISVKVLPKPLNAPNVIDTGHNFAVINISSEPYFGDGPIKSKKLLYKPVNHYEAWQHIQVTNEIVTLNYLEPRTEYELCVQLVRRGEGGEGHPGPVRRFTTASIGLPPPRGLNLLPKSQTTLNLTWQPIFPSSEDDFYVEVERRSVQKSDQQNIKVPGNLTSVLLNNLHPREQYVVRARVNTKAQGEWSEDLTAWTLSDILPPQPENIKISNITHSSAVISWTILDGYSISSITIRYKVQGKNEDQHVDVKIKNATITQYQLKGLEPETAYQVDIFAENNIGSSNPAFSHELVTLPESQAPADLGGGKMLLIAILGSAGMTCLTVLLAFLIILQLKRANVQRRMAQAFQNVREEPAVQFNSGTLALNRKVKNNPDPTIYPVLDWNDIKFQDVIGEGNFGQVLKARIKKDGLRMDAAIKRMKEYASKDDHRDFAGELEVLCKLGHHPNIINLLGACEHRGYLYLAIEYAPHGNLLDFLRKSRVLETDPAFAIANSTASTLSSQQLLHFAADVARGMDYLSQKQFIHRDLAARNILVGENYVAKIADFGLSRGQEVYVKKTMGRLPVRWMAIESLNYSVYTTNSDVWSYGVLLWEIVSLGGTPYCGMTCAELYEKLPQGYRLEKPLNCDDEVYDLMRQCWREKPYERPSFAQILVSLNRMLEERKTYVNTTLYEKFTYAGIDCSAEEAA

[21] = molecular target: Angiopoietin-1 receptor (Homo sapiens) (UniProt Q02763); assay: Inhibition of TEK (unknown origin) at 100 nM in the presence of ATP by Kinome scan method relative to control
[22] = molecular target: CDK7/Cyclin H/MNAT1 (Homo sapiens) (UniProt P51946+P50613+P51948); assay: Inhibition of CDK7/cyclin H/MNAT1 (unknown origin) at 100 nM in the presence of ATP by Kinome scan method relative to control; type: protein-complex assay
[23] = molecular target: Dual specificity protein kinase CLK1 (Homo sapiens) (UniProt P49759); assay: Inhibition of CLK (unknown origin) in human MDA-MB-468 cells assessed as SRSF1 phosphorylation level incubated for 3 hrs by immunoblot analysis; type: cell-based
Chain of Dual specificity protein kinase CLK1 (Homo sapiens) (P49759 whole entry, looked up, canonical isoform): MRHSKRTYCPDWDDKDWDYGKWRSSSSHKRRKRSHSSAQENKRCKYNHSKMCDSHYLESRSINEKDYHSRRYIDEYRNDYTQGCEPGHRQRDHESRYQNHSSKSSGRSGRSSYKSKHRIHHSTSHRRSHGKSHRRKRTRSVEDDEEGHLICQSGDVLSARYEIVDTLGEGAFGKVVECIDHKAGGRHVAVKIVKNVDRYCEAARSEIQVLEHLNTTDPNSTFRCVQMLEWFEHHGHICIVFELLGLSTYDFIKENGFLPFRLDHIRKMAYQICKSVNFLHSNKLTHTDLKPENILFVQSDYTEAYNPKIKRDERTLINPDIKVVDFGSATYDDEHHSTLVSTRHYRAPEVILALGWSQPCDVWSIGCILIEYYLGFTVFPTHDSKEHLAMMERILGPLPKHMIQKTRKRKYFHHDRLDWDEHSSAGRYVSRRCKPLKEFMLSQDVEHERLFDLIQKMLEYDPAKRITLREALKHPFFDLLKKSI

[24] = molecular target: Dual specificity protein kinase CLK1 (Homo sapiens) (UniProt P49759); assay: Inhibition of CLK (unknown origin) in human HCT-116 cells assessed as decrease in SRSF4 phosphorylation level at 0.5 to 1.0 uM incubated for 6 hrs by immunoblot analysis; type: cell-based; conditions: dose 0.5-1 µM
[25] = system: HCT-116; assay: Induction of cell cycle arrest in human HCT-116 cells assessed as G0/G1 phase at 0.1 uM incubated for 6 hrs by flow cytometry analysis (Rvb=35.0%); type: functional
[26] = system: HCT-116; assay: Induction of cell cycle arrest in human HCT-116 cells assessed as G2/M phase at 0.5 uM incubated for 6 hrs by flow cytometry analysis (Rvb=25.8%); type: functional
[27] = system: HCT-116; assay: Induction of cell cycle arrest in human HCT-116 cells assessed as sub G0/G1 phase at 1 uM incubated for 6 hrs by flow cytometry analysis (Rvb=1.6%); type: functional
[28] = molecular target: Dual specificity protein kinase CLK1 (Homo sapiens) (UniProt P49759); assay: Inhibition of CLK (unknown origin) in human 184-hTERT cells assessed as induction in alternative splicing effect in S6K skipped exon /canonical form incubated for 6 hrs by RT-PCR analysis; type: cell-based; conditions: dose 0.2-5 µM
Outline: (§1)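 Cells exposed to graded T3 concentrations for 6 h (chosen to avoid cytotoxicity), with a DMSO vehicle control. Total RNA was reverse-transcribed with oligo-dT primers. Targeted splice or conjoined-gene products were quantified by real-time qPCR or by targeted next-generation sequencing. Conjoined-gene isoform expression was normalized to a sequenced housekeeping gene.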

[29] = molecular target: Dual specificity protein kinase CLK1 (Homo sapiens) (UniProt P49759); assay: Inhibition of CLK (unknown origin) in human 184-hTERT cells assessed as induction in alternative splicing effect in S6K skipped exon incubated for 6 hrs by RT-PCR analysis; type: cell-based; conditions: dose 0.2-5 µM; outline: as §1
[30] = molecular target: Dual specificity tyrosine-phosphorylation-regulated kinase 1A (Homo sapiens, UniProt Q13627); assay: Inhibition of DYRK1A (unknown origin) using ULight-MBP peptide as substrate incubated for 10 mins in presence of ATP incubated for 45 mins by LANCE Ultra kinase assay

inhibition [2]: 38%
inhibition [3]: -3%
inhibition [4]: -8%
inhibition [5]: 5%
inhibition [6]: 0%
inhibition [7]: 16%
inhibition [8]: 17%
inhibition [9]: -2%
inhibition [10]: -3%
inhibition [11]: -4%
inhibition [12]: 4%
inhibition [13]: 1%
inhibition [14]: 3%
inhibition [15]: 4%
inhibition [16]: -7%
inhibition [17]: 4%
inhibition [18]: 4%
inhibition [19]: -2%
inhibition [20]: 0%
inhibition [21]: 0%
inhibition [22]: 1%
inhibition [23]: Active
inhibition [24]: Active
inhibition [28]: Dose-Dependent Effect
inhibition [29]: Dose-Dependent Effect
IC50 [30]: 260 nM
SMILES: CN1CCN(C(=O)C(C)(C)c2ccc(C(=O)Nc3cn4cc(-c5ccncc5)ccc4n3)cc2)CC1 [T3-CLK]
viability at 5 µM [1]: 86.6%
Activity [25]: 24%
Activity [26]: 34.8%
Activity [27]: 1.5%

Source: ChEMBL document CHEMBL5696444 (Nat Commun, 2017)
